Screens (PubChem BioAssay)
Only some compounds are listed: those with a hit (about 2.2% of all), similar ones and a draw of the others.
APJ ag – activates the human apelin receptor APJ | 330,000 tested, 0.11% active | AID 2520 | P35414 | CHO-K1 APJ PathHunter beta-arrestin, luminescence; 0% DMSO wells, 100% apelin | activation, % at 20 µM;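 active means activation more than six SD over the plate average, tested at 20 µM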;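 further: 0% = DMSO alone and 100% = apelin-13 at 10 nM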
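Material: CHO-K1 APJ beta-arrestin complementation cell line; Input: cell density 1000 per well; Incubation: compound stimulation 90 min at 25 °C, detection 60 min; Signal: luminescence from split beta-galactosidase complementation, Galacton Star/Emerald II substrate; Controls: DMSO-only wells as negative, 10 nM Apelin-13 as positive control.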
m5-HT2A agonist – agonists of mouse serotonin 5-HT2A receptor (HTR2A); P35363; CHO-K1 mHTR2A beta-arrestin complementation, luminescence; percent of 30 µM serotonin response; activation, % at 7.6 µM; 360,000 tested, 0.66% active;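 active means activation above a run cutoff, the mean activation of all tested compounds plus 3 SD, cut at about 14% in these data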;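 further: 0% = plate median of compound wells and 100% = 30 µM serotonin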
APJ antagonist – antagonists of human APJ apelin receptor | P35414 | CHO-K1 APJ beta-arrestin complementation, luminescence | inhibition, % at 20 µM | 330,000 tested, 0.32% active;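 active means inhibition above about 40% at 20 µM, limit read from the data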;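 further: cells challenged with 10 nM apelin-13 agonist together with compound; plate controls were apelin-13 plus DMSO wells for no effect and DMSO wells lacking apelin-13 for full effect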
CCR6 antagonist – blocks CCL20-driven beta-arrestin recruitment at human CCR6. CHO-K1 CCR6 PathHunter beta-arrestin, luminescence, CCL20-stimulated. P51684. inhibition, % at 20 µM. 340,000 tested, 0.49% active. AID 493098;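 active means compounds whose inhibition of the agonist-driven luminescence signal at 20 µM reaches about 50%, limit read from the data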;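 further: cells stimulated with CCL20 at 14 nM final; plate controls were DMSO with CCL20 for no effect and DMSO without agonist for full effect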
CXCR6 block – blocks human CXCR6 beta-arrestin recruitment; O00574; CHO-K1 PathHunter CXCR6 beta-arrestin, luminescence; inhibition, % at 20 µM; 360,000 tested, 0.36% active; in the data active means inhibition above about 34%, passing the limit was not always enough;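 further: antagonist mode with CXCL16 agonist at 10 nM final; 0% = 10 nM CXCL16 with DMSO and 100% = unstimulated wells without agonist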
Target sequence (O00574 whole entry, looked up): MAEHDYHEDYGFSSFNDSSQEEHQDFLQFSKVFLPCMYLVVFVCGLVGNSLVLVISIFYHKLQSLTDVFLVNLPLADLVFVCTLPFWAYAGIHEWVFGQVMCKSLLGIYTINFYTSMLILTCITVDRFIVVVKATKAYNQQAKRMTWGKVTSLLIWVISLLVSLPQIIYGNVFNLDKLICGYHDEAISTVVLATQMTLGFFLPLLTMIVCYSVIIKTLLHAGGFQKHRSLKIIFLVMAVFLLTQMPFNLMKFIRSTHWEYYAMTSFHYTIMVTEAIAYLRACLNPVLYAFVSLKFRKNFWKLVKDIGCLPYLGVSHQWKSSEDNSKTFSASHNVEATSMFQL
EBI2 antag – antagonists of human EBI2 receptor. AID 651636. EBI2 beta-arrestin recruitment, luminescence, 7a,25-OHC stimulated. inhibition, % at 5 µM. 360,000 tested, 0.81% active; in the data active means inhibition above about 38%;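 further: enzyme fragment complementation signal reports receptor beta-arrestin coupling in cells; 0% = agonist plus DMSO wells and 100% = wells without agonist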
The depositor's hits bear a star; · = no result shown.

SMILES	APJ ag	m5-HT2A agonist	APJ antagonist	CCR6 antagonist	CXCR6 block	EBI2 antag
CC(CC(C)(C)N1CC1)=NNC(=O)Nc1cccc2ccccc12	·	5.5	·	10.8	-1.1	-1.3
C=C1C(=O)OC2CC(C)C3C=CC(=O)C3(C)C(O)C12 (stereo not drawn)	·	0.5	·	46.6	28.8	47.0*
COC(=O)C1=C(c2cccc(OCc3ccccc3)c2)C[C@@H]2CC[C@H]1N2C(=O)NCc1cc(C)oc1C(F)(F)F	-3.8	-2.6	6.0	13.5	9.5	25.6
CC1CCN(C(CC(=O)c2ccccc2)C(=O)c2ccccc2)CC1 (stereo not drawn)	·	-6.3	·	65.3*	30.4	15.5
O=C1NCN(c2ccccc2)C12CCN(C(c1cccc3ccccc13)c1nnnn1C1CCCCC1)CC2 (stereo not drawn)	·	-1.0	·	·	-6.2	-40.0
CN(C)c1ccc(/C=C/C=C2/C(=O)NC(=O)N(c3ccccc3)C2=O)cc1	·	-2.8	·	65.8*	46.2*	26.7
Cc1ccc(C[n+]2c(-c3ccc(C)cc3)cc(-c3ccc(C)cc3)cc2-c2ccc(C)cc2)cc1	13.1	16.9*	0.6	28.8	15.8	-4.3
CN1/C(=C\C=C\C2=[N+](C)c3ccc4ccccc4c3C2(C)C)C(C)(C)c2ccccc21	-4.9	·	42.6*	·	·	·
CC12CCCCC1N(O)CN2O (stereo not drawn)	-1.4	-0.8	17.6	60.4*	5.2	3.8
Cc1ccc(C(O)(C(=O)OC(C)C)C(O)c2ccc(F)cc2)cc1 (stereo not drawn)	·	0.5	·	·	·	-1.0
O=C(c1ccccc1)C(CN1CCCC1)c1ccccc1 (stereo not drawn)	·	-1.4	·	8.4	6.7	-55.4
O=C1C(=O)c2cccc3cccc1c23	-12.7	-5.8	62.6*	67.2*	43.7*	56.5*
O=C(CN1CCN(C(=O)COc2cccc(F)c2)CC1)Nc1ccc(Cl)c(C(F)(F)F)c1	2.1	-2.6	-3.5	-0.7	-9.8	9.3
ON1C2CCCCC2N(O)C1c1ccccc1F (stereo not drawn)	-8.1	1.2	24.1	80.3*	23.5	-13.0
CC(=O)OC(C)(C)/C=C/C(=O)[C@](C)(O)C1[C@H](O)C[C@@]2(C)C3CC=C4C(C[C@H](O)C(=O)C4(C)C)[C@]3(C)C(=O)C[C@]12C (stereo partly drawn)	1.6	16.4*	17.8	25.6	16.8	-81.9
COC(=O)C1CN(C#N)N(c2ccc(Cl)cc2)C12c1ccccc1-c1ccccc12 (stereo not drawn)	2.1	-2.7	21.3	32.3	22.8	53.0*
O=P(/C=C1\OCc2ccccc21)(Oc1ccccc1)Oc1ccccc1	·	-3.5	·	·	·	5.8
CCN1/C(=C/C=C/C2=[N+](CC)c3ccccc3C2(C)C)C(C)(C)c2ccccc21	·	-12.0	·	·	55.9*	15.9
COC[C@H]1OC(=O)c2coc3c2[C@@]1(C)C1=C(C3=O)[C@@H]2CCC(=O)[C@@]2(C)C[C@H]1OC(C)=O	·	9.6	·	11.1	-2.8	7.4
CC(=O)Nc1ccc(S(=O)(=O)N2Cc3ccccc3-n3nncc3C2)cc1	·	-0.3	·	·	7.0	1.7
O=c1c2ccccc2[se]n1-c1ccccc1	-1.2	-7.8	-3.5	15.4	-2.7	61.7*
COc1cc2cc(C(=O)N3CC(COS(C)(=O)=O)c4ccc(O)cc43)[nH]c2c(OC)c1OC (stereo not drawn)	·	-3.3	·	16.4	9.5	-9.6
COC(=O)C1=C(c2ccc(-c3ccccc3)c(F)c2)C[C@@H]2CC[C@H]1N2C(=O)N1CCC(C)CC1	-3.7	-4.9	13.6	28.3	41.4*	32.6
CC(C)OCCCNC(=O)c1c(N)n(Cc2cccs2)c2nc3ccccc3nc12	-5.0	7.0	20.8	-11.2	-1.3	71.2*
O=C1NCN(c2ccccc2)C12CCN(C(c1ccnc3ccccc13)c1nnnn1C1CCCCC1)CC2 (stereo not drawn)	·	-6.5	·	·	9.0	1.8
COc1ccc(OC(=O)N(C)C[C@@H]2OCc3cnnn3CCCC(=O)N([C@@H](C)CO)C[C@H]2C)cc1	·	-0.9	·	·	0.7	0.2
O=C(Cn1c(=O)n(CC2CS2)c2ccccc21)N1CCCCCC1 (stereo not drawn)	-5.5	-0.1	8.4	61.9*	-5.4	-9.2
